Data on one compound can be found in ChEMBL document CHEMBL4229335 (Eur J Med Chem, 2018).

One data set concerns Bel7402/5-FU. The data set can be described thus: Antiproliferative activity against human Bel7402/5-FU cells after 72 hrs by MTT assay. Type of data set: functional, cell-based. An outline of the steps:
(§1)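 MTT assay with 72 h exposure to graded concentrations in triplicate. MTT solution then DMSO were added, followed by 10 min at room temperature, with absorbance read at 490 nm. IC50 is reported as the mean of three independent experiments. 5-FU served as positive control.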
On the technique in general: Tetrazolium dyes change colour on reduction, which living cells bring about.

The test system of another data set is L02. Briefly: Antiproliferative activity against human LO2 cells after 72 hrs by MTT assay. It counts as cell-based. Conditions: L02, 72 h. An outline of the steps:
as §1

Data set [1] in a line: Selectivity index, ratio of IC50 for human LO2 cells to IC50 for human Bel7402 cells. Type of data set: toxicity. Conditions: LO2 cells versus Bel7402 cells, read-out: Ratio IC50. An outline of the steps:
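SI was calculated as IC50 in L-02 normal liver cells divided by IC50 in Bel-7402 cells, both from the 72 h MTT assay.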

In data set [2] the test system is Bel-7402. Briefly: Cell cycle arrest in human Bel7402 cells assessed as accumulation of cells at G1 phase at 0.8 uM after 48 hrs by propidium iodide staining-based flow cytometric analysis (reference value: 63.55%). Type of data set: functional. An outline of the steps: (§2)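 Bel-7402 cells were seeded in 6-well plates and grown 24 h at 37 °C. Compound in DMSO was added in triplicate, with DMSO-only controls, for 48 h. Cells were then centrifuged, fixed in 70% ethanol at 4 °C and stained with propidium iodide. DNA content was measured by flow cytometry to give cell-cycle phase distribution.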
(In general: A flow cytometer gives signals particle by particle.)

The subject of data set [3] is Bel-7402. The data set can be described thus: Cell cycle arrest in human Bel7402 cells assessed as accumulation of cells at S phase at 0.8 uM after 48 hrs by propidium iodide staining-based flow cytometric analysis (reference value: 12.92%). It counts as functional. An outline of the steps:
as §2

Data set [4] concerns Bel-7402. Briefly: Cell cycle arrest in human Bel7402 cells assessed as accumulation of cells at G2 phase at 1.2 uM after 48 hrs by propidium iodide staining-based flow cytometric analysis (reference value: 23.53%). Type of data set: functional. An outline of the steps: as §2
In data set [5] the test system is Bel-7402. Briefly: Induction of apoptosis in human Bel7402 cells assessed as early apoptotic cells at 0.4 uM after 24 hrs by Annexin V-FITC/propidium iodide staining-based flow cytometric analysis (reference value: 1.07%). It counts as functional.
For data set [6], the system named is Bel-7402. The data set can be described thus: Induction of apoptosis in human Bel7402 cells assessed as early apoptotic cells at 1.2 uM after 24 hrs by Annexin V-FITC/propidium iodide staining-based flow cytometric analysis (reference value: 1.07%). Type of data set: functional.
Data set [7] concerns Bel-7402. The data set can be described thus: Induction of mitochondrial membrane potential loss in human Bel7402 cells at 1.2 uM after 48 hrs by JC-1 dye-based flow cytometric analysis (reference value: 7.20%). Type of data set: functional. An outline of the steps: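 Bel-7402 cells were exposed in triplicate for 48 h to compound or vehicle. Cells were washed with PBS and stained with JC-1 in the dark. The fraction of cells with collapsed versus intact mitochondrial membrane potential was counted by flow cytometry.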

For data set [8], the system named is Bel-7402. Briefly: Induction of apoptosis in human Bel7402 cells assessed as upregulation of caspase9 expression after 48 hrs by Western blot analysis. Type of data set: functional, cell-based. An outline of the steps: (§3)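 Bel-7402 cells were treated in triplicate for 48 h at 0, 0.4, 0.8 and 1.2 µM. Protein content of lysates was determined, then lysates were run on 10% SDS-PAGE and transferred to nitrocellulose. Membranes were blocked with 5% fat-free milk, probed with monoclonal antibodies and detected by ECL chemiluminescence.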
In general terms: Immunoblotting shows a protein as a band on a membrane.

Data set [9] relates to Bel-7402. Briefly: Induction of apoptosis in human Bel7402 cells assessed as upregulation of cytochrome C expression after 48 hrs by Western blot analysis. Type of data set: functional, cell-based. An outline of the steps: as §3

One may read the IC50 as the concentration that inhibits the measured activity by half. Low readings indicate greater potency, high ones weaker potency.

For `C=C1C(=O)[C@@]23C(=O)O[C@H]4CCC(C)(C)[C@H]5[C@H](O)OC[C@@]45[C@@H]2CC[C@@H]1[C@H]3OC(=O)c1ccc(N(CCCl)CCCl)cc1`, the IC50 with Bel7402/5-FU is 2.07 µM; in the data set with L02, greater than 100 µM. The selectivity ratio in data set [1] was greater than 130. Further, the Activity in the data set on Bel-7402 [2] was determined as 69.71%; in the data set on Bel-7402 [3], 14.42%; in the data set on Bel-7402 [4] it was 13.33%; in the data set on Bel-7402 [5], 11.8%; with Bel-7402 [6], 41.53%; with Bel-7402 [7], 40%. The Activity entry in the data set on Bel-7402 [8] and in the data set with Bel-7402 [9] was “Dose-dependent effect” in each case.
